These results are taken from ChEMBL document CHEMBL1287776, “Synthesis and biological evaluations of P4-benzoxaborole-substituted macrocyclic inhibitors of HCV NS3 protease” (Bioorg Med Chem Lett, 2010).

For series [1], the species on record is Rattus norvegicus. The series can be described thus: Metabolic absorption in rat. The note with it: in vivo. The series is classed as ADME, organism-based. The method, boiled down:
(§1)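 Rat pharmacokinetics with blood drawn from both the jugular and portal veins after oral dosing, with IV dosing as reference. Absorption is calculated from portal vein drug levels. Oral bioavailability is calculated from jugular vein levels, each compared with levels after IV administration.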

Series [2] in a line: (§2) Oral bioavailability in rat. The series is classed as ADME, organism-based. The note with it: in vivo. The procedure, abridged:
as §1

A short description of series [3]: Inhibition of HCV 1a NS3/4A protease by FRET assay. Also on record: species or system Hepatitis C virus subtype 1a. The method, boiled down:
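FRET assay with the genotype 1a NS3/4A protease domain and a fluorogenic peptide substrate. Buffer is 50 mM HEPES, 20% sucrose, 5 mM DTT and 0.05% NP-40. Initial rates are read at ex 490/em 520 nm. IC50 values are means of duplicate or triplicate experiments.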

Series [4] concerns Hepatitis C virus. The series can be described thus: Antiviral activity against HCV 1b infected in human Huh-7 cells after 48hrs by luciferase assay. The note with it: genotype 1b, Huh-7, 48 h. The series is classed as functional, organism-based, Hepacivirus hominis. The procedure, abridged: (§3)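 Subgenomic (NS3-NS5B) luciferase replicon cells for genotype 1a or 1b. The 1b ET line is stably transfected with a firefly luciferase-ubiquitin-neo replicon carrying cell culture adaptive mutations. Cells are seeded at 5 × 10³/well onto compounds in 1% DMSO final. Luciferase is read after 48 h. EC50 comes from an 11-point, 3-fold dilution curve, as % inhibition versus no-compound control, with a four-parameter logistic fit.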

Series [5] has as its system Hepatitis C virus. The series can be described thus: Antiviral activity against HCV 1a infected in human Huh-7 cells after 48hrs by luciferase assay. The series is classed as functional, organism-based, Hepacivirus hominis. The settings on record: subtype 1a, Huh-7, 48 h. The method, boiled down: as §3
The test system of series [6] is Rattus norvegicus. The series is described as §2. The settings on record: in vivo, BLD = below limit of detection. The series is classed as ADME, organism-based. The method, boiled down:
as §1

In the series filed under Rattus norvegicus [1], `O=C(NCc1ccc2c(c1)B(O)OC2)N[C@H]1CCCCC/C=C\[C@@H]2C[C@@]2(C(=O)NS(=O)(=O)C2CC2)NC(=O)C2C[C@@H](OC(=O)N3Cc4cccc(F)c4C3)CN2C1=O` (some centres undefined) registered an Activity of 0.6%. In addition, the bioavailability in series [2] stood at 0.7%. The compound also had an IC50 in series [3] of 0.4 nM. Besides, the EC50 was 0.9 nM in the series with Hepatitis C virus [4] and 160 nM in the series with Hepatitis C virus [5].

As for `CC1OB(O)c2cc(NC(=O)N[C@H]3CCCCC/C=C\[C@@H]4C[C@@]4(C(=O)NS(=O)(=O)C4CC4)NC(=O)C4C[C@@H](OC(=O)N5Cc6cccc(F)c6C5)CN4C3=O)c(F)cc21` (some centres undefined), the IC50 in series [3] worked out at 0.4 nM. Further, the concentration giving a half-maximal response (EC50) came out at 1.2 nM in the series on Hepatitis C virus [4] and 20 nM with Hepatitis C virus [5].

With `O=C(N[C@H]1CCCCC/C=C\[C@@H]2C[C@@]2(C(=O)NS(=O)(=O)C2CC2)NC(=O)C2C[C@@H](OC(=O)N3Cc4cccc(F)c4C3)CN2C1=O)Oc1ccc2c(c1)COB2O` (some centres undefined), the IC50 in series [3] is 2.4 nM. Moreover, the EC50 worked out at 172 nM in the series on Hepatitis C virus [4] and 3550 nM in the series with Hepatitis C virus [5].

In turn, `O=C(Nc1cc2c(cc1F)COB2O)N[C@H]1CCCCC/C=C\[C@@H]2C[C@@]2(C(=O)NS(=O)(=O)C2CC2)NC(=O)C2C[C@@H](OC(=O)N3Cc4cccc(F)c4C3)CN2C1=O` (some centres undefined) displayed a 50% inhibitory concentration (IC50) in series [3] of less than 0.2 nM. In addition, the EC50 came to 1.5 nM in the series with Hepatitis C virus [4] and 35 nM in the series on Hepatitis C virus [5].

`O=C(N[C@H]1CCCCC/C=C\[C@@H]2C[C@@]2(C(=O)NS(=O)(=O)C2CC2)NC(=O)C2C[C@@H](OC(=O)N3Cc4cccc(F)c4C3)CN2C1=O)Oc1ccc2c(c1)B(O)OC2` (some centres undefined) showed an IC50 in series [3] of 1.6 nM. In addition, the half-maximal effective concentration (EC50) worked out at 15 nM in the series on Hepatitis C virus [4] and 661 nM with Hepatitis C virus [5].

Regarding `CC(C)(C)OC(=O)N[C@H]1CCCCC/C=C\[C@@H]2C[C@@]2(C(=O)NS(=O)(=O)C2CC2)NC(=O)[C@@H]2C[C@@H](OC(=O)N3Cc4cccc(F)c4C3)CN2C1=O` [DANOPREVIR], the Activity in the series filed under Rattus norvegicus [1] was found to be 17.4%. The compound also came in with a bioavailability in series [2] of 20%. The same compound gave an IC50 in series [3] of 0.4 nM. Further, the values for the EC50 in the series with Hepatitis C virus [4] and in the series with Hepatitis C virus [5] were 1.1 nM and 1 nM, respectively.

Consider `O=C(Nc1ccc2c(c1)B(O)OC2)N[C@H]1CCCCC/C=C\[C@@H]2C[C@@]2(C(=O)NS(=O)(=O)C2CC2)NC(=O)C2C[C@@H](OC(=O)N3Cc4cccc(F)c4C3)CN2C1=O` (some centres undefined), for which, in the series filed under Rattus norvegicus [1], the Activity was determined as 0.9%. In series [2], the bioavailability amounted to 0.5%. This compound also had an IC50 in series [3] of 0.4 nM. Further, the EC50 was found to be 3.7 nM in the series on Hepatitis C virus [4] and 159 nM with Hepatitis C virus [5].

`COc1ccc2c(O[C@@H]3CC4C(=O)N[C@]5(C(=O)NS(=O)(=O)C6CC6)C[C@H]5/C=C\CCCCC[C@H](NC(=O)Nc5ccc6c(c5)B(O)OC6)C(=O)N4C3)cc(-c3nc(C(C)C)cs3)nc2c1C` (some centres undefined): it took 5.6 nM to reach half-maximal inhibition in series [3] (IC50). Further, the EC50 came to 1.2 nM in the series with Hepatitis C virus [4] and 12.5 nM in the series with Hepatitis C virus [5].

In series [3], `COc1cnc(O[C@@H]2CC3C(=O)N[C@]4(C(=O)NS(=O)(=O)C5CC5)C[C@H]4/C=C\CCCCC[C@H](NC(=O)NCc4ccc5c(c4)B(O)OC5)C(=O)N3C2)c2cc(Cl)ccc12` (some centres undefined) showed an IC50 of 0.4 nM. Besides, the EC50 with Hepatitis C virus [4] was 3.9 nM; with Hepatitis C virus [5], 50.1 nM.

Consider `COc1ccc2c(O[C@@H]3C[C@H]4C(=O)N[C@]5(C(=O)NS(=O)(=O)C6CC6)C[C@H]5/C=C\CCCCN(C)C(=O)[C@@H]4C3)cc(-c3nc(C(C)C)cs3)nc2c1C` [SIMEPREVIR], for which, in series [3], the half-maximal inhibitory concentration (IC50) was found to be 10 nM. The EC50 was 1.4 nM with Hepatitis C virus [4] and 2.3 nM in the series on Hepatitis C virus [5].

Take `COc1ccc2c(O[C@@H]3CC4C(=O)N[C@]5(C(=O)NS(=O)(=O)C6CC6)C[C@H]5/C=C\CCCCC[C@H](NC(=O)NCc5ccc6c(c5)B(O)OC6)C(=O)N4C3)cc(-c3nc(C(C)C)cs3)nc2c1C` (some centres undefined): in the series filed under Rattus norvegicus [1] (BLD = below limit of detection), the Activity result was “BLD”. Further, the F entry in the series with Rattus norvegicus [6] is given as “BLD”. This compound returned an IC50 in series [3] of 4.1 nM. In addition, the EC50 in the series with Hepatitis C virus [4] was determined as 0.5 nM; with Hepatitis C virus [5] it was 4.2 nM.

In series [3], `COc1cnc(O[C@@H]2CC3C(=O)N[C@]4(C(=O)NS(=O)(=O)C5CC5)C[C@H]4/C=C\CCCCC[C@H](NC(=O)Nc4ccc5c(c4)B(O)OC5)C(=O)N3C2)c2cc(Cl)ccc12` (some centres undefined) came in with an IC50 of 0.6 nM. Moreover, the EC50 in the series with Hepatitis C virus [4] was 3.9 nM; in the series on Hepatitis C virus [5], 60.3 nM.
